INS promoter act – TRM-6 insulin promoter activation | TRM-6 cells (human fetal islet line), insulin promoter eGFP reporter, imaging; plate-scaled: unstimulated 0, stimulated control 100 | activation, % at 2 µM | 130,000 tested, 0.81% active | AID 1296;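 active = activation at 2 µM above a set limit, confirmed on inspection of the cell images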;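 note: share of cells whose green reporter signal exceeds an intensity cutoff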
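System – TRM-6 insulin promoter–eGFP reporter cells · Probe or stimulus – 0.75 µM tamoxifen as reporter inducer · Dosing – single-point 2 µM compound dose · Incubation – tamoxifen pre-incubation 15 h overnight, then compound exposure 48 h at 37 °C · Measured by – fixed-cell fluorescence microscopy, eGFP plus Hoechst · Evaluation – percent GFP-positive cells normalized to per-plate controls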
* = called active by the depositor; + = active, no number; [ ] = remark or other dose. The full list was thinned out, with hits kept by preference.

SMILES	INS promoter act
COc1cc(C(=O)NCc2nnc(SCC(=O)Nc3nc4ccccc4s3)o2)cc(OC)c1OC	4
COc1cc2c3nnc(-c4ccccc4)c-3cn(Cc3ccccc3F)c2cc1OC	525*
O=C(O)C1CCCN1S(=O)(=O)c1cccs1 (stereo not drawn)	-6
O=C(Nc1ccc2c(c1)OCO2)C1CCCCN1S(=O)(=O)c1ccccc1 (stereo not drawn)	-9
Cc1cc(NC(=O)CN2C(=O)NC3(CCC(C)CC3)C2=O)no1 (stereo not drawn)	0
COc1ccc(CNc2nc3nc(C)c(Cl)c(C)n3n2)cc1OC	3
O=C(c1ccccn1)N(CC1CCCO1)C1(C(=O)NC2CCCCC2)CCCCC1 (stereo not drawn)	7
CCN1CCN(CCCNC(=O)c2ccc(/C=C3/Sc4ccccc4N(Cc4ccccc4F)C3=O)cc2)CC1	-6
O=C(NCc1ccccc1)c1ccc(CN2CCOCC2)cc1	7
O=C(O)CCC1COc2ccccc2O1 (stereo not drawn)	-10
COc1ccc(C2C(C(C)=O)=C(Nc3ccccc3)CC(C)(O)C2C(C)=O)cc1OC (stereo not drawn)	215
CSc1nc2c(c(-c3ccccc3)c1C#N)CCC2	411*
O=C(N/N=C/c1cc(Br)c(Br)o1)c1cccnc1	2
CCN1/C(=C/c2ccc3cccc(C)c3[n+]2CC)Sc2ccccc21	233*
N#Cc1c(N2CCN(C(=O)c3ccccc3)CC2)nc(-c2ccccc2)c2c1CCCC2	79*
CC(=O)Nc1ccc(NC(=O)CSc2nc(C)nc3sc(C)c(C)c23)cc1	-7
CCOC(=O)c1c(C)[nH]c(C(=O)CN2C(=O)NC(C)(c3ccc4ccccc4c3)C2=O)c1C (stereo not drawn)	5
CCOC(=O)c1cnc(SCc2ccc(C(C)(C)C)cc2)nc1N	514*
CC(C)C(C(=O)NCC1CCCO1)N(Cc1ccco1)C(=O)CNS(=O)(=O)c1ccc(F)cc1 (stereo not drawn)	109
CC(C)(C)C(=O)CC(=O)Nc1ccc(Cl)c(N)c1	0
Cc1ccc(-n2ncc3c(=O)n(CC(=O)N4CCCc5ccccc54)cnc32)cc1C	10
O=C(O)C1CC=CCC1C(=O)Nc1cccc(C(=O)N2CCCCC2)c1 (stereo not drawn)	388
Cn1c(Cn2c(=O)sc3ccccc32)nnc1SCC(=O)Nc1ccccc1F	-12
O=C(Cc1ccc(Cl)cc1Cl)OCC(=O)N1CCN(C(=O)c2ccco2)CC1	-5
O=C(c1ccccc1NS(=O)(=O)c1cccc(C(F)(F)F)c1)N1CCc2ccccc21	1
SMILES	INS promoter act
CCOC(=O)C(NC(=O)c1cccc(Cl)c1)(Nc1nnc(C)s1)C(F)(F)F (stereo not drawn)	-7
Fc1ccc(C2c3cccn3CCN2C(=S)Nc2cccc(Br)c2)cc1 (stereo not drawn)	-8
O=C(O)c1ccc(NCCC2=CCCCC2)c([N+](=O)[O-])c1	8
Cc1cc(C)cc(NC(=O)c2snc3c(=O)[nH]cnc23)c1	6
CCSc1nnc(NC(=O)C2CCN(S(=O)(=O)c3c(C)c(C)cc(C)c3C)CC2)s1	-3
COc1ccc(-c2nc(CS(=O)CC(=O)NCCCN3CC(C)CC(C)C3)c(C)o2)cc1OC (stereo not drawn)	-7
Cc1ncc(CSc2nnnn2-c2ccccc2)c(N)n1	219
O=S(=O)(NC1CCCCC1Nc1ccccc1)c1ccccc1 (stereo not drawn)	-3
CCOC(=O)c1c(-c2ccccc2)oc2ccc(OC)cc12	0
Cc1cc(NS(=O)(=O)c2ccc(NC(=O)NC(C)(C(F)(F)F)C(F)(F)F)cc2)no1	-4
O=S(=O)(NCCCN1CCOCC1)c1ccc2ccccc2c1	10
COc1cc([N+](=O)[O-])cc2cc(C(=O)N3CCN=C3c3ccccc3)c(=O)oc12	-8
CCCNC(=O)CC1Sc2ccccc2NC1=O (stereo not drawn)	111
CCOC(=O)c1oc2ccccc2c1NC(=O)COC	123
Nc1ccc(S(=O)(=O)Nc2nccc(/C=C/c3ccccc3F)n2)cc1	6
COc1ccc2[nH]c(=O)c(CN(C(=O)c3cccnc3)c3ccccc3OC)cc2c1	8
Cc1ccc(N2CCN(CCCCN3C(=O)C4CCCN4C3=O)CC2)cc1 (stereo not drawn)	-8
C/C(=N/OC(=O)C1CC12CCC2)c1ccc(Br)cc1 (stereo not drawn)	7
Cc1cc(C)cc(COn2ccnc2)c1	-68
c1ccc(Nc2nc(-c3cccnc3)cs2)nc1	0
O=C(COc1cccc(Cl)c1)Nc1ccc(N2CCOCC2)cc1	0
CCC(C)(C)NC(=O)C(c1ccco1)N(C(=O)Cn1nnc2ccccc21)c1ccc2c(c1)OCO2 (stereo not drawn)	83*
CC1CCN(C(=O)CSc2nncn2C)CC1	3
COC(=O)c1cc(C(=O)Cc2ccccc2)c[nH]1	0
O=S(=O)(Nc1ccncc1Cl)c1ccc2ccccc2c1	-7
SMILES	INS promoter act
CC1(C)CC(=O)C2=C(C1)Nc1cc3c(cc1C2c1ccc(F)cc1)OCO3 (stereo not drawn)	100*
O=C(c1ccco1)N1CCCN(C(=O)c2ccco2)CC1	-23
O=C(Cc1ncc(C(F)(F)F)cc1Cl)Nc1ccc(F)cc1	-7
COc1ccc(-c2ccc(C3C(C#N)=C(N)Oc4n[nH]c(C)c43)o2)cc1 (stereo not drawn)	-3
O=C1C(Cl)=C(NCC2CCCO2)C(=O)N1CCc1ccccc1 (stereo not drawn)	608*
COc1cc([N+](=O)[O-])ccc1NC(=O)CSc1nc2ccccc2n1-c1ccccc1	7
Cc1ccccc1CS(=O)(=O)Cc1ccc(C(=O)NCCCN2CC(C)CC(C)C2)o1 (stereo not drawn)	6
CC(=O)c1ccc(NC(=S)NCc2cccnc2)cc1	0
Cc1cc(C)cc(OCC(=O)Nc2nonc2NC(=O)COc2cc(C)cc(C)c2)c1	-6
CN1/C(=C\C=Nc2ccc3ccccc3c2)C(C)(C)c2ccccc21	6
Cc1c(Cl)c(-c2n[nH]c(=S)n2Cc2ccco2)nn1C	8
O=C(CNC(=S)N(Cc1ccccc1)Cc1cccs1)NCc1ccc(F)cc1	0
S=C(Nc1ccc(Oc2ccc(NC(=S)NC3CCCCC3)cc2)cc1)NC1CCCCC1	0
CC1CCN(CC(O)COC2CC(C)CCC2C(C)C)CC1 (stereo not drawn)	543*
O=C(CN1C(=O)c2cccc3cccc1c23)N1CCN(Cc2ccc3c(c2)OCO3)CC1	500*
Cc1ccc2c(Cl)cc(Cl)c(OCC(=O)Nc3cc(C)on3)c2n1	3
Cc1ccccc1C(=O)Nc1ccccc1-n1cccc1	1
CCn1c(=O)cc(OCC(=O)Nc2cc(C)ccn2)c2ccccc21	6
COc1ccccc1-c1nc(S(=O)(=O)c2ccc(Cl)cc2)c(N(C)C)o1	471*
O=C(CN1C(=O)NC2(CCCCCC2)C1=O)N1CCN(S(=O)(=O)c2ccc(Cl)cc2)CC1	5
O=C(c1ccc(S(=O)(=O)c2ccccc2)cc1)N1CCc2ccccc2C1	6
O=C(Cn1cccc1C(=O)c1ccccc1)NCc1cccc(Cl)c1	387*
CCCNC(=O)c1ccc(CN2CCOCC2)cc1	295*
Cn1nc(C(=O)NCc2ccc(F)cc2)c2ccccc2c1=O	60
O=C(CSc1ccc(-c2ccccn2)nn1)NCc1ccccc1	-8
Cc1cc(=O)n2[nH]c(NCc3ccccc3F)nc2n1	0
Fc1ccc(Cc2nnc(-c3cccs3)o2)cc1	-62
O=S(=O)([O-])CCC[n+]1c(SCCCS(=O)(=O)O)sc2ccc(Cl)cc21	7
CCc1ccc(N2CC(C(=O)Nc3nnc(CC)s3)CC2=O)cc1 (stereo not drawn)	6
CCCCN(Cc1ccccc1)S(=O)(=O)c1ccc2[nH]c(=O)oc2c1	10

Compound activity from PubChem BioAssay.
